Rows were chosen to be rich in hits. Some 2.5% of all compounds tested hit in one or more screens of this group.
Env fusion inh = inhibitors of HIV-1 Env-driven cell-cell fusion, primary screen, HeLa-JRFL effector, CEM21 target cells, luciferase | AID 651610, 2012 | 360,000 tested, 1.1% active | inhibition, % at 12.3 µM;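 active means mean replicate inhibition score of at least 50 and every replicate individually at or above 50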;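 further: 0% = plate neutral controls and 100% = maraviroc near 300 nM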
AF4-AF9 inh = inhibitors of AF4 peptide binding to AF9, primary screen, biochemical, AlphaScreen, biotin-AF4 peptide, FLAG-AF9, single point. inhibition, % at 10 µM. 350,000 tested, 0.47% active;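 active means every replicate reaching a set inhibition limit, whatever the replicate mean, cut at about 25% in these data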;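 further: 0% = plate neutral control median and 100% = total signal loss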
Target sequence (P42568 whole entry, looked up): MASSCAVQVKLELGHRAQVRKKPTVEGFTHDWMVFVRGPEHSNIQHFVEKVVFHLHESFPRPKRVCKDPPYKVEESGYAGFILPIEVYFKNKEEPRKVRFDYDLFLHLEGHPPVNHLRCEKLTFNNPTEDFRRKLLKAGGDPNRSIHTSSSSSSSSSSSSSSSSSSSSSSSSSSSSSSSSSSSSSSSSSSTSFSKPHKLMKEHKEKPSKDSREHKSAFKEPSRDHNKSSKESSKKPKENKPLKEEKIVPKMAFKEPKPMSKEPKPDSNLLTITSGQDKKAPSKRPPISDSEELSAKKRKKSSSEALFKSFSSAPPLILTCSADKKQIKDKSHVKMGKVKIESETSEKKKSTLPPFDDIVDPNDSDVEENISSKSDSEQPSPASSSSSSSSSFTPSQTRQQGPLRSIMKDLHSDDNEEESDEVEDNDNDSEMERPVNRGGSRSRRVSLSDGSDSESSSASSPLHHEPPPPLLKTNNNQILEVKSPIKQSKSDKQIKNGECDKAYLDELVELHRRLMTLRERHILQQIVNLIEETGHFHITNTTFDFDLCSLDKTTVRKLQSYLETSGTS
EWS-Fli inh = EWS/Fli-driven NR0B1 reporter inhibitors, primary screen, A673 cells, NR0B1 luciferase, luminescence, MLPCN library; viability-normalised; inhibition, % at 12.6 µM; 350,000 tested, 0.67% active; AID 651661, 2012;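 active means mean inhibition of at least 50% after viability correction, with every replicate also passing that limit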;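 further: firefly luciferase signal divided by Alamar Blue viability fluorescence both relative to DMSO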
FN deposition inh = inhibitors of fibronectin matrix deposition, primary screen, AH1F cells, Alexa488-fibronectin fluorescence, plate reader. AH1F fibroblasts, overnight. inhibition, % at 12.6 µM. 350,000 tested, 0.086% active;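 active means mean inhibition across replicates of 30% or more, regardless of how many single replicates reach that level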;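 further: positive control wells lacked labelled fibronectin entirely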
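Material: AH1F fibroblasts assembling fluorescent fibronectin matrix; amount: 10000 AH1F cells/well; medium: DMEM, 2% serum; reagent: Alexa488-fibronectin, 24 nM final in well; dosing: single compound dose, delivered by pin transfer; incubation: 1 h adhesion, overnight exposure; detection: fluorescence after three HBSS washes, excitation 485 nm, emission 525 nm; measure: fibronectin deposition inhibition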
PAX8 inh HTS = inhibitors of PAX8-driven TPO luciferase reporter, primary screen, RMG-I cells, single concentration | SteadyGlo, 24 h | inhibition, % at 12.6 µM | 360,000 tested, 1.2% active;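 active means mean replicate inhibition at least 60% with every replicate also reaching 60%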;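 further: luciferase light reporting Pax8 driven TPO promoter activity; plate controls were median of neutral control wells for no effect and mitoxantrone controls for full effect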
Glyco luc inh = increase of ERlucT glycosylation luciferase signal, primary screen, N-linked glycosylation inhibitor project, D54 ERlucT cells, luminescence, set 2; D54 ERlucT glycosylation luciferase reporter, 24 h; percent of 100 nM tunicamycin response; 360,000 tested, 0.23% active; reporter increase, % at 12.5 µM;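 active means mean luciferase reporter signal, scaled so untreated is 0 and the glycosylation-blocking control 100, at or above a set limit in every replicate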;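 further: luciferase carries N-glycosylation sites so blocking glycosylation raises the light; 0% = median of neutral control wells and 100% = median of 100 nM tunicamycin wells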
* marks the source's active call; other numbers are inactive results; ! = not active in a repeat; [ ] = another dose, or the depositor's remark.

What do the screens show for `COC(=O)C(NC(=O)c1ccc(F)cc1)(Nc1ncc(S(=O)(=O)c2ccc([N+](=O)[O-])cc2)s1)C(F)(F)F` (stereo not given)?
Env fusion inh: 126.9*; Glyco luc inh: -4.5

How did CC(C)CCNC(=O)C(c1ccncc1)N(Cc1cccs1)C(=O)Cn1nnc(-c2ccc(F)cc2)n1 (stereo not given) do in these assays?
Env fusion inh: 33.4; FN deposition inh: -1.6; PAX8 inh HTS: 79.7*; Glyco luc inh: 2.2

How did COc1ccc(CN(C)C[C@@H]2OCCCC[C@@H](C)Oc3ccc(NC(=O)Nc4cccc5ccccc45)cc3C(=O)N([C@@H](C)CO)C[C@H]2C)cc1 do in these assays?
Env fusion inh: 5.1[16.7 µM]; AF4-AF9 inh: -4.8; EWS-Fli inh: 64.1*; PAX8 inh HTS: 10.4

Results for COc1ccc2c3c(n(C)c2c1)[C@H](CO)N(Cc1cccc(F)c1)CC31CCN(C(=O)Cc2ccccc2)CC1 ?
AF4-AF9 inh: -3.3; EWS-Fli inh: -8.6; FN deposition inh: -14.2; PAX8 inh HTS: 38.2

What do the screens show for `O=C(C1CCOCC1)N1CC[C@@H]2[C@H]1c1cc(Br)ccc1N[C@@H]2CO`?
AF4-AF9 inh: -2.6; EWS-Fli inh: -7.4; FN deposition inh: -16.4; PAX8 inh HTS: -8.8

What do the screens show for `Cc1[nH]c2ccccc2c1/C=N/Nc1ccccc1[N+](=O)[O-]`?
Env fusion inh: -23.3; AF4-AF9 inh: 50.3*; EWS-Fli inh: -24.3; FN deposition inh: 18.9; PAX8 inh HTS: 1.1; Glyco luc inh: 0.5

What do the screens show for `COc1ccc([Si](C)(C)[C@H]2[C@H](CCO)O[C@@]3(C(=O)N(Cc4ccc(N5CCOC5=O)cc4)c4ccccc43)[C@@H]2C)cc1`?
Env fusion inh: 22.2[16.7 µM]; AF4-AF9 inh: 1.2; EWS-Fli inh: 23.6; PAX8 inh HTS: 106.7*

How did CC(=O)c1ccc2c(c1)N(CCCN1CCC(CCO)CC1)c1ccccc1S2 do in these assays?
Env fusion inh: 7.8; AF4-AF9 inh: 6.4; EWS-Fli inh: 2.9; FN deposition inh: 13.2; PAX8 inh HTS: 18.4; Glyco luc inh: -1.1

Results for C[C@H](CO)N1C[C@H](C)[C@@H](CN(C)Cc2ccc(C(F)(F)F)cc2)Oc2ccc(NS(=O)(=O)c3ccccc3)cc2CC1=O ?
AF4-AF9 inh: -6.0; PAX8 inh HTS: 76.2*

Results for COc1ccccc1-c1coc2c(CN3CCC(C)CC3)c(O)ccc2c1=O ?
Env fusion inh: -21.9; AF4-AF9 inh: 3.3; EWS-Fli inh: 9.9; FN deposition inh: -3.1; PAX8 inh HTS: 5.2; Glyco luc inh: -2.2

Results for CCN(Cc1ccccc1)C(c1ccccn1)c1nnnn1C(C)(C)CC (stereo not given) ?
Glyco luc inh: -3.7

Results for CN(C)CCN(C)Cc1ccccc1Sc1cccc2ccccc12 ?
AF4-AF9 inh: 36.3*; EWS-Fli inh: 5.7; FN deposition inh: 6.6; PAX8 inh HTS: 26.9; Glyco luc inh: 9.1

Results for COc1ccccc1C#Cc1ccc2c(c1)O[C@H](CN(C)Cc1ccncc1)[C@@H](C)CN([C@@H](C)CO)S2(=O)=O ?
Env fusion inh: 47.7*[16.7 µM]; AF4-AF9 inh: 0.7; EWS-Fli inh: 14.0; PAX8 inh HTS: 93.4*

What do the screens show for `C[C@@H]1CN([C@H](C)CO)C(=O)Cc2cc(NS(=O)(=O)c3ccccc3)ccc2O[C@H]1CN(C)C(=O)Nc1ccc(F)cc1`?
AF4-AF9 inh: -1.3; EWS-Fli inh: -0.9; FN deposition inh: -2.8; PAX8 inh HTS: -18.0

How did COc1cc(C(=O)NCC2CCCO2)ccc1OCc1ccc(Cl)cc1Cl (stereo not given) do in these assays?
Env fusion inh: 67.4*; AF4-AF9 inh: -2.1; EWS-Fli inh: 2.1; PAX8 inh HTS: -1.3; Glyco luc inh: -3.5

Results for O=C(Cc1ccccc1)N1C[C@H]2[C@@H](c3ccccc31)[C@@H](CO)N2C(=O)Cc1ccccc1 ?
AF4-AF9 inh: -0.1; EWS-Fli inh: 5.9; PAX8 inh HTS: 11.7

What do the screens show for `C[C@H]1CCCCO[C@H](CN(C)C(=O)c2ccccc2)[C@@H](C)CN([C@@H](C)CO)C(=O)c2cc(NS(=O)(=O)c3ccc(F)cc3)ccc2O1`?
Env fusion inh: -3.7[16.7 µM]; AF4-AF9 inh: -0.8; EWS-Fli inh: 4.1; PAX8 inh HTS: 27.9

Results for COc1ccc(Br)cc1/C=C/C(=O)c1ccc(NC(C)=O)cc1 ?
Env fusion inh: -255.8; AF4-AF9 inh: -0.5; EWS-Fli inh: inconclusive; FN deposition inh: 9.5; PAX8 inh HTS: 104.9*; Glyco luc inh: -12.9

Results for O=C(COC(=O)c1cccc(Br)c1)NC1CCCCCCC1 ?
Env fusion inh: 58.3*; AF4-AF9 inh: -3.4; EWS-Fli inh: 3.1; FN deposition inh: 5.5; PAX8 inh HTS: -12.2; Glyco luc inh: 1.7

What do the screens show for `N#Cc1sc2nccc(Nc3ccccc3)c2c1N`?
Env fusion inh: 62.0*; AF4-AF9 inh: -1.1; EWS-Fli inh: 2.5; FN deposition inh: 14.6; PAX8 inh HTS: -4.3; Glyco luc inh: -14.5

How did COc1ccc(Nc2nc(N)nc(CCl)n2)cc1 do in these assays?
Env fusion inh: 1.3; AF4-AF9 inh: 5.4; EWS-Fli inh: 44.4; FN deposition inh: 1.5; PAX8 inh HTS: 100.8*; Glyco luc inh: 2.4

How did CC(C)C#Cc1cnc2c(c1)C(=O)N([C@@H](C)CO)C[C@@H](C)[C@@H](CN(C)C(=O)c1cccnc1)O2 do in these assays?
AF4-AF9 inh: -2.8; EWS-Fli inh: -1.4; FN deposition inh: 6.7; PAX8 inh HTS: -7.3

How did COc1ccc(CCNC(=O)CSc2nc(N)c(C#N)c(-c3cccs3)c2C#N)cc1OC do in these assays?
Env fusion inh: 118.6*; Glyco luc inh: 1.1

Assay outcomes from PubChem BioAssay.
